Measured values from ChEMBL document CHEMBL3085692, “Violapyrones A-G, α-pyrone derivatives from Streptomyces violascens isolated from Hylobates hoolock feces” (J Nat Prod, 2013).
≈ marks a conversion by molar mass, not a printed value. Calls of active or inactive are those of the source. The rule behind the calls is not given here.

Key:
[1] = Cytotoxicity against human BGC823 cells by MTT assay; format: functional, cell-based; conditions: BGC-823
How it was run: (§1)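 MTT read-out measured on a microplate reader, with IC50 derived for each of the five lines (BGC-823, HepG2, H460, HeLa, HCT-116). Adriamycin was the positive control.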

Staphylococcus aureus = assay: Antimicrobial activity against Staphylococcus aureus ATCC 25923 by micro broth dilution method; format: functional
How it was run: (§2)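 Bacterial panel run against B. subtilis ATCC 6633 and S. aureus ATCC 25923. Read-out is minimal inhibitory concentration (MIC), reported as the mean of three independent experiments. Ciprofloxacin served as the reference antibacterial.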

Aspergillus niger = assay: Antimicrobial activity against Aspergillus niger ATCC 1015 by micro broth dilution method; format: functional
How it was run: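 Antifungal MIC against A. niger, reported as the mean of three independent experiments. Amphotericin B served as the reference antifungal.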

Pseudomonas aeruginosa = assay: Antimicrobial activity against Pseudomonas aeruginosa ATCC 27853 by micro broth dilution method; format: functional, organism-based
How it was run: (§3)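 Endpoint is the minimal inhibitory concentration (MIC), reported as the mean of three independent experiments. Reference drugs were ciprofloxacin for the bacteria and amphotericin B for the fungi. E. coli ATCC 25922 and P. aeruginosa ATCC 27853 were tested in a panel with B. subtilis ATCC 6633 and S. aureus ATCC 25923.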

HCT-116 = assay: Cytotoxicity against human HCT116 cells by MTT assay; format: functional, cell-based; how it was run: as §1
HepG2 = assay: Cytotoxicity against human HepG2 cells by MTT assay; format: functional, cell-based
[2] = Cytotoxicity against human H460 cells by MTT assay; format: functional, cell-based; conditions: NCI-H460; how it was run: as §1
Bacillus subtilis = assay: Antimicrobial activity against Bacillus subtilis ATCC 6633 by micro broth dilution method; format: functional; how it was run: as §2
Candida albicans = assay: Antimicrobial activity against Candida albicans ATCC 10231 by micro broth dilution method; format: functional; how it was run: as §3
HeLa = assay: Cytotoxicity against human HeLa cells by MTT assay; format: functional, cell-based; how it was run: as §1
Escherichia coli = assay: Antimicrobial activity against Escherichia coli ATCC 25922 by micro broth dilution method; format: functional, organism-based; how it was run: as §3

| Compound | IC50 [1] [µM] | MIC (Staphylococcus aureus) [µg/mL] | Activity (Aspergillus niger) | Activity (Pseudomonas aeruginosa) | IC50 (HCT-116) [µM] | IC50 (HepG2) [µM] | IC50 [2] [µM] | Activity (Bacillus subtilis) | Activity (Candida albicans) | IC50 (HeLa) [µM] | Activity (Escherichia coli) | MIC (Bacillus subtilis) [µg/mL] | Activity (Staphylococcus aureus) | MIC (Aspergillus niger) [µg/mL] |
| --- | --- | --- | --- | --- | --- | --- | --- | --- | --- | --- | --- | --- | --- | --- |
| CC(=O)C(C)CCCCc1cc(O)c(C)c(=O)o1 (centres undefined) | > 200 | 128 (≈ 507 µM) | inactive | inactive | > 200 | > 200 | > 200 | inactive | inactive | > 200 | inactive | – | – | – |
| O=C(O)c1cn(C2CC2)c2cc(N3CCNCC3)c(F)cc2c1=O [CIPROFLOXACIN] | – | 0.5 (≈ 1.51 µM) | – | – | – | – | – | – | – | – | – | 0.12 (≈ 0.362 µM) | – | – |
| Cc1c(O)cc(CCCC(C)C)oc1=O | > 200 | 8 (≈ 38 µM) | inactive | inactive | > 200 | > 200 | > 200 | – | inactive | > 200 | inactive | 32 (≈ 152 µM) | – | – |
| CCC(C)CCCCc1cc(O)c(C)c(=O)o1 (centres undefined) | > 200 | 16 (≈ 67.1 µM) | inactive | inactive | > 200 | > 200 | > 200 | – | inactive | > 200 | inactive | 16 (≈ 67.1 µM) | – | – |
| Cc1c(O)cc(CCCCC(C)(C)O)oc1=O | > 200 | – | inactive | inactive | > 200 | > 200 | > 200 | inactive | inactive | > 200 | inactive | – | inactive | – |
| COc1cccc2c1C(=O)c1c(O)c3c(c(O)c1C2=O)C[C@@](O)(C(=O)CO)C[C@@H]3O[C@H]1C[C@H](N)[C@H](O)[C@H](C)O1 [DOXORUBICIN] | 1.48 | – | – | – | 1.38 | – | 0.98 | – | – | 0.97 | – | – | – | – |
| COc1cc(CCCCC(C)(C)O)oc(=O)c1C | > 200 | 128 (≈ 503 µM) | inactive | inactive | > 200 | > 200 | > 200 | inactive | inactive | > 200 | inactive | – | – | – |
| C[C@@H]1[C@H](O)[C@@H](C)/C=C/C=C/C=C/C=C/C=C/C=C/C=C/[C@H](O[C@@H]2O[C@H](C)[C@@H](O)[C@H](N)[C@@H]2O)C[C@@H]2O[C@](O)(C[C@@H](O)C[C@@H](O)[C@H](O)CC[C@@H](O)C[C@@H](O)CC(=O)O[C@H]1C)C[C@H](O)[C@H]2C(=O)O [AMPHOTERICIN B] | – | – | – | – | – | – | – | – | – | – | – | – | – | 1 (≈ 1.08 µM) |
| Cc1c(O)cc(CCCCC(C)[C@H](C)O)oc1=O (some centres undefined) | > 200 | 128 (≈ 503 µM) | inactive | inactive | > 200 | > 200 | > 200 | – | inactive | > 200 | inactive | 128 (≈ 503 µM) | – | – |
| Cc1c(O)cc(CCCCC(C)C)oc1=O | > 200 | 4 (≈ 17.8 µM) | inactive | inactive | > 200 | > 200 | > 200 | – | inactive | > 200 | inactive | 4 (≈ 17.8 µM) | – | – |
